Test results: publication PMC8653953 (Cancer chemotherapy and pharmacology, 2021)
Where two headings read alike, the source gives them in different places. Numbered stars: 1 amine (or outer) side, 2 acyl side, 3 side chain; on linkers, the order of the positions; unused ones are H or OH. Bridge positions count the residues as written; N and C are the ends. Square brackets hold non-standard residues; d marks the D form. Peptide text beside a SMILES is read from it. I, II: the chains in the order shown. Actinocin(9to1) = Cc1c2oc3c(C)ccc(C(=O)[*:1])c3nc-2c(C(=O)[*:2])c(N)c1=O; NMeV = CN[C@H](C(=O)O)C(C)C; Sar = CNCC(=O)O

Columns and labels:
[1] = assay type: in vivo, human
In short: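 Five 2.5 mL catheter samples (three-draw-flush) taken on one of two random schedules, 5 min to 48-168 h post-infusion. Sodium-heparin plasma was separated within 6 h and frozen. LC-MS/MS, LLOQ 0.5 ng/mL. Noncompartmental: k_z from the last 3 points; AUC by linear trapezoid plus Clast/k_z; CL = dose/AUC∞; Vz = dose/(k_z·AUC∞). Episodes were compared by paired two-sided t-test on log-transformed differences.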

[2] = test system: patients <17 years old; assay: Vincristine target toxicity; assay type: in vivo, human; conditions: greater than baseline; weekly for one month and monthly for 6 months from sampling
In short: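 Vincristine-treated patients in four age cohorts were graded for neuropathy by CTC v3 (before 10/1/10) or CTCAE 4.03. Assessed weekly for one month, then monthly for 6 months from PK sampling. Only new-onset events or grade increases over baseline after sampling counted. Incidence was related to PK parameters and demographics by univariate logistic regression, then backward-selection multivariate regression.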

[3] = test system: patients <17 years old; assay: Actinomycin-D target toxicities; assay type: in vivo, human; conditions: during the study
In short: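 Actinomycin-D given to patients in four age cohorts (<1, 1 to <3, 3 to <12, 12 to <17 years). Grade 3 ALT, AST, GGT elevation, sinusoidal obstructive syndrome, and grade 3 neutrophil or platelet decrease were reported weekly for 21 days after PK sampling. Only new-onset events or grade increases over baseline counted. Each toxicity was related to PK and demographics by univariate logistic regression, then backward-selection multivariate regression.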

[4] = patients (n = 17) with two episodes of sampling, ratio (95% CI), P=0.05

Clearance ([1]; all ages, n=132 patients, median, CV 67%) [L/hr/m^2] | half-life ([1]; all ages, n=132 patients, median, CV 73%) [h] | AUC ([1]; all ages, n=132 patients, median, CV 98%) [ng·h/mL] | clearance, ratio between two sampling episodes ([1]; patients (n = 17) with two episodes of sampling, ratio (95% CI), P=0.04) | CL/BSA, ratio between two sampling episodes [1, 4] | Vz/BSA, ratio between two sampling episodes [1, 4] | half-life ([1]; all ages, n=52 patients, median, CV 60%) [h] | Clearance ([1]; all ages, n=52 patients, median, CV 90%) [L/hr/m^2] | median AUC of the youngest group, lower than the oldest groups ([1]; children <1 year vs oldest groups, consistent with the difference in dose) | Structure (SMILES) | patients with grade 3 peripheral motor neuropathy [2] | patients with grade 3 peripheral sensory neuropathy [2] | sinusoidal obstructive syndrome [3]
17.2 | 14.6 | 78 | 1.54 (1.03,2.31) | 1.50 (0.99–2.25) | 1.56 (0.99–2.46) |  |  |  | CC[C@]1(O)C[C@H]2CN(CCc3c([nH]c4ccccc34)[C@@](C(=O)OC)(c3cc4c(cc3OC)N(C=O)[C@H]3[C@@](O)(C(=O)OC)[C@H](OC(C)=O)[C@]5(CC)C=CCN6CC[C@]43[C@@H]65)C2)C1 [Vincristine] | four | four | 
 |  |  |  |  |  | 25 | 4.6 | approximately 50% | Cc1c2oc3c(C)ccc(C(=O)N[C@@H]4C(=O)N[C@H](C(C)C)C(=O)N5CCC[C@H]5C(=O)N(C)CC(=O)N(C)[C@@H](C(C)C)C(=O)O[C@@H]4C)c3nc-2c(C(=O)N[C@@H]2C(=O)N[C@H](C(C)C)C(=O)N3CCC[C@H]3C(=O)N(C)CC(=O)N(C)[C@@H](C(C)C)C(=O)O[C@@H]2C)c(N)c1=O [Actinomycin-D] (I: T[dV]P[Sar][NMeV] / II: T[dV]P[Sar][NMeV]; ester I:1-I:C, II:1-II:C; linker I:N-II:N via Actinocin(9to1)) |  |  | No participant experienced sinusoidal obstructive syndrome
